The nature of this series: Toxicity liver stage against HepG2, at 10uM. The note with it: human, HepG2-A16-CD81EGFP cells; read-out: INHIBITION
Also noted: test concentration 10 uM, cell line HepG2-A16-CD81EGFP. The series is classed as cell-based. Summed up:
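Uninfected HepG2-A16-CD81EGFP cells, 3 × 10^3 per well, 1536-well, plated on prespotted compound at 10 μM final, parasite-free screening media added to match infected plates; puromycin 10 μM positive, DMSO 0.5% negative; run in parallel with 48 h PbLuc assay at 37 °C, 5% CO2; viability by CellTiter-Glo luminescence, normalized to controls.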
Turning to `CC(NCc1cccc2c1OCCO2)c1cc2c(cc1Br)OCCO2` (configuration not stated), the cytotoxicity at 10 µM is 3.6%. Then `O=C(NCc1ccc(-n2cncn2)nc1)c1ccoc1`, with -2.38%. Then `CCc1ccc(C(COC)NC(=O)c2ccc(O)nc2)o1` (configuration not stated), with 3.06%. For the compound `COc1ccc(CN2CCOC[C@H](Oc3cccnc3)C2)cc1`, the cytotoxicity at 10 µM was -4.03%. Take `Cn1nnnc1SC1CCc2ccccc2NC1=O` (configuration not stated): the cytotoxicity at 10 µM is -3.22%. As for `O=c1[nH]nc(-c2cccs2)c2sc(N3CCOCC3)nc12`, the cytotoxicity at 10 µM was found to be 9.28%. On to `O=C(N[C@@H]1CN(c2ncccn2)C[C@@H]2CCCO[C@@H]21)c1ccncc1`, for which the cytotoxicity at 10 µM turned out to be 2.29%.

On to `CCN1CCN(c2ccc(F)cc2C(C)NCc2cscn2)CC1` (configuration not stated), for which the cytotoxicity at 10 µM was -10.3%.

As for `Cc1noc(CN2CCN(CCS(C)(=O)=O)CC2)n1`, the cytotoxicity at 10 µM was -10.1%.

In the case of `O=C(C1CCC1)N1CCCC(c2cccc(-n3ccnc3)n2)C1` (configuration not stated), the cytotoxicity at 10 µM was -1.28%.

Regarding `Cc1cnn(C2CCCN(C(=O)c3cn4ccccc4n3)C2)c1` (configuration not stated), the cytotoxicity at 10 µM was -6.35%. Regarding `O=c1oc2ccccc2n1CCN(CC1CCOC1)C1CC1` (configuration not stated), the cytotoxicity at 10 µM amounted to 4.78%. Then `COc1ccc(CNC(=O)N2CCN(CC(O)C3CC3)CC2)cc1` (configuration not stated), with 7.11%; and `O=C(NCCc1cccs1)NCC(O)c1cccc(F)c1` (configuration not stated), with -4.07%; and `O=C(OCCNc1ncccn1)c1ccc(Cl)s1`, with -2.43%. Then `CCC(C)Oc1cc(C(=O)N(c2cccnc2)C(C)C)ccn1` (configuration not stated), with 8.77%; and `O=C(NC[C@]12COC[C@H]1CN(Cc1cccc(F)c1)C2)c1ccco1`, with -66.7%. Then `CCCn1nnnc1CSc1nccn1C`, with -3.39%.

Turning to `CCCS(=O)(=O)N1C[C@@H](c2ccccc2)[C@@]2(CCNC2=O)C1`, the cytotoxicity at 10 µM was -109%.

For the compound `CCc1nc(-c2cncnc2C2CCCNC2)no1` (configuration not stated), the cytotoxicity at 10 µM amounted to 1.73%.

Regarding `COc1cc(CC2CC(c3ccc4c(c3)OCO4)=NO2)cc2c1OCO2` (configuration not stated), the cytotoxicity at 10 µM turned out to be 0.69%. For the compound `CC(Cc1ccco1)NC(=O)CCn1cccn1` (configuration not stated), the cytotoxicity at 10 µM is -6.19%. Take `CC(=O)N[C@@H]1C[C@H](Cc2ccccc2)O[C@H](c2ccc(C(=O)O)cc2)C1`: the cytotoxicity at 10 µM was found to be 2.76%.

On to `CCC(CO)NC(=O)Nc1ccc(OCC(F)(F)F)c(C)c1` (configuration not stated), for which the cytotoxicity at 10 µM was found to be 10.9%. Consider `O=C(NCc1nccn1CCc1ccccc1)NCC1CCC1`, for which the cytotoxicity at 10 µM was determined as 4.7%.

As to `CC(C)CNC(=O)[C@H]1C[C@H]2CN(C(=O)NCCc3ccccc3)C[C@@H]1O2`, the cytotoxicity at 10 µM came to 1.22%.

Consider `COC1CCCN(C(=O)Nc2nc(C)n(C)n2)C1` (configuration not stated), for which the cytotoxicity at 10 µM is 16.3%. For `CCOC1CC2(CCN(Cc3cnn(C)c3)CC2)c2ccc(C)cc21` (configuration not stated) the value was 4.62%.

In the case of `COCCn1c(-c2cccc(OC)c2)cnc1NC(=O)NCC(C)C`, the cytotoxicity at 10 µM amounted to 11.4%. For the compound `Cc1noc(C)c1CN1CCCCC1c1nc(-c2ccccc2)no1` (configuration not stated), the cytotoxicity at 10 µM was -44%. For `CCN(Cc1nc2c(cnn2C)c(=O)[nH]1)c1cccc(C)c1C` the value was 1.66%; for `c1ccc(CCN2CC(n3cccn3)C2)nc1`, -0.2%. For `COc1ccc(-n2cnnc2SCCC#N)cn1` the value was 22.2%. As to `Cc1ccccc1CN1C[C@@H]2OCC(=O)N(CC(N)=O)[C@@H]2C1`, the cytotoxicity at 10 µM was -4.87%. Then `NC1CCN(c2nccn3c(=O)[nH]nc23)CC1`, with 3.65%; and `CCCSc1ncc(CN(C)CCN2CCCCC2)cn1`, with -1.39%; and `CC1CCCCN1C(=O)Cn1cc(I)cn1` (configuration not stated), with 0.687%. Then `O=C(CC1CCCO1)NCCc1ccc(Br)cc1F` (configuration not stated), with -7.78%; and `CC(=O)N1CCN(C(C)c2ccc(Br)cc2)CC1` (configuration not stated), with -5.63%. On to `CC[C@H]1CN2CC[C@H]1C[C@@H]2CNC(=O)c1ccco1`, for which the cytotoxicity at 10 µM was found to be 3.46%.

Take `COC[C@]1(O)CCN(C2CCN(c3ccc(Cl)cc3)CC2)CC1(C)C`: the cytotoxicity at 10 µM was -0.75%. Then `Cc1ccc(S(=O)(=O)N(CC(N)=O)CC(C)C)cc1C`, with -14.5%; and `CCc1nccn1-c1cccc(C2CCCN2S(=O)(=O)N(C)C)n1` (configuration not stated), with -9.85%. For the compound `Cc1nc(CN2CCN(C(=O)COCc3ccccc3)CC2)no1`, the cytotoxicity at 10 µM is -14.1%. For `CC(C)c1noc(CS(=O)(=O)CC(=O)NCc2ccccc2)n1` the value was -10.5%. `CCS(=O)(=O)CCN(CC1CCCO1)C1CCCC1` (configuration not stated): the cytotoxicity at 10 µM is -3.52%. In the case of `COCC1CC2(CCN(C(=O)c3occc3C)CC2)CO1` (configuration not stated), the cytotoxicity at 10 µM came out at 0.982%. Consider `COc1cc(C(C)=O)ccc1OCC(=O)N(CC(C)C#N)C1CC1` (configuration not stated), for which the cytotoxicity at 10 µM was -2.45%. Take `COc1cc(Oc2ncccc2C(F)(F)F)ccc1CN1CCCC1`: the cytotoxicity at 10 µM is 38.8%.

For `COc1ncccc1C(=O)N1CCN(C(=O)Cc2ccccn2)CC1`, the cytotoxicity at 10 µM is 0.722%.

On to `O=C(N[C@@H]1CN(Cc2ccc(F)c(F)c2)C[C@H]1O)c1cscn1`, for which the cytotoxicity at 10 µM was -3.78%.

For the compound `COCCN(Cc1ccccn1)Cc1sccc1C`, the cytotoxicity at 10 µM is -3.6%. For the compound `COCCNc1nc(C)nc2c1CCN(CC1CCC(N)CC1)CC2` (configuration not stated), the cytotoxicity at 10 µM was -2.84%. In the case of `CCn1ccnc1CN1CCN(CCCS(C)(=O)=O)CC1C` (configuration not stated), the cytotoxicity at 10 µM was -194%. On to `COc1ccc(CN(C)C2CSCCSC2)c2cccnc12`, for which the cytotoxicity at 10 µM was determined as 31.7%. For `O=C([C@H]1CN(Cc2ccccc2F)C[C@H]2OCC[C@@H]12)N1CCCO1` the value was 13%. Then `CC(C)Oc1ncccc1CNC(=O)N1CCOCC1`, with -40.6%; and `COc1ccc(Cn2cc(C(=O)N(C)Cc3ccon3)nn2)cc1`, with 5.61%. Regarding `COc1ccc(C(=O)CCC(=O)NCc2ncc(C)s2)cc1F`, the cytotoxicity at 10 µM was -11.8%. `CN1CCN([C@@H]2CN(C(=O)c3ccsc3)[C@@H]3CCCO[C@H]23)CC1`: the cytotoxicity at 10 µM came to 6.74%. For `Nc1ccc(-c2cc(O)cc(CCC3CCCCN3)c2)cn1` (configuration not stated) the value was -9.66%; for `CC(C)CNC(=O)[C@H]1CCS(=O)(=O)[C@@H]2CN(Cc3ccc(F)cc3)C[C@H]12`, 1.26%; for `Cc1cnc(NC(=O)N2CCCC2)s1`, -13.6%.

`Cc1cc2occ(CC(=O)N3CCC(O)(CN(C)C)C3)c2cc1Cl` (configuration not stated): the cytotoxicity at 10 µM is -6.55%.

Consider `COc1ccccc1[C@@H]1CN(Cc2csc(C(C)=O)c2)C[C@H]1C(=O)O`, for which the cytotoxicity at 10 µM is -4.75%.

Take `CCC[C@H]1CN(c2cncc(C(=O)N3CCCCC3)n2)C[C@@H]1N(C)C`: the cytotoxicity at 10 µM is -11.2%. On to `CCn1ccnc1CN1CCN(c2ncnc3ccsc23)CC1`, for which the cytotoxicity at 10 µM was found to be 5.39%. In the case of `CCCC1C=CCN1C(=O)c1cc(COc2ccc3c(c2)OCO3)[nH]n1` (configuration not stated), the cytotoxicity at 10 µM amounted to 1.99%.

For `Cn1c(CN2CCOCC2)cc(=O)c(O)c1CN1CCCC1`, the cytotoxicity at 10 µM was -1.07%.

Consider `Cc1ncc(CN2CCN(C(=O)C3CCC3)[C@@H]3CS(=O)(=O)C[C@@H]32)cn1`, for which the cytotoxicity at 10 µM is -4.19%. Then `CCCn1cnnc1CNC(=O)C1COc2cc(OC)ccc2C1` (configuration not stated), with 3.21%.

For `O=C(c1cnc(Cc2c(Cl)cccc2Cl)nc1O)N1CCNCC1`, the cytotoxicity at 10 µM was -3.01%.

Values taken from ChEMBL document CHEMBL4513216, “Probing the Open Global Health Chemical Diversity Library for Multistage-Active Starting Points for Next-Generation Antimalarials” (ACS Infect Dis, 2020).
